Reference: ChEMBL document CHEMBL3745614, “Potent and selective N-(4-sulfamoylphenyl)thiourea-based GPR55 agonists” (Eur J Med Chem, 2016)
The source made the active and inactive calls. The rule behind the calls is not given here.

Key:
[1] = biological target: T1, Sodium- and chloride-dependent glycine transporter 1 (Homo sapiens, UniProt P48067); test: Inhibition of GlyT1 (unknown origin) expressed in HEK293 cells by scintillation proximity assay; format: cell-based
T1 sequence (P48067 whole entry): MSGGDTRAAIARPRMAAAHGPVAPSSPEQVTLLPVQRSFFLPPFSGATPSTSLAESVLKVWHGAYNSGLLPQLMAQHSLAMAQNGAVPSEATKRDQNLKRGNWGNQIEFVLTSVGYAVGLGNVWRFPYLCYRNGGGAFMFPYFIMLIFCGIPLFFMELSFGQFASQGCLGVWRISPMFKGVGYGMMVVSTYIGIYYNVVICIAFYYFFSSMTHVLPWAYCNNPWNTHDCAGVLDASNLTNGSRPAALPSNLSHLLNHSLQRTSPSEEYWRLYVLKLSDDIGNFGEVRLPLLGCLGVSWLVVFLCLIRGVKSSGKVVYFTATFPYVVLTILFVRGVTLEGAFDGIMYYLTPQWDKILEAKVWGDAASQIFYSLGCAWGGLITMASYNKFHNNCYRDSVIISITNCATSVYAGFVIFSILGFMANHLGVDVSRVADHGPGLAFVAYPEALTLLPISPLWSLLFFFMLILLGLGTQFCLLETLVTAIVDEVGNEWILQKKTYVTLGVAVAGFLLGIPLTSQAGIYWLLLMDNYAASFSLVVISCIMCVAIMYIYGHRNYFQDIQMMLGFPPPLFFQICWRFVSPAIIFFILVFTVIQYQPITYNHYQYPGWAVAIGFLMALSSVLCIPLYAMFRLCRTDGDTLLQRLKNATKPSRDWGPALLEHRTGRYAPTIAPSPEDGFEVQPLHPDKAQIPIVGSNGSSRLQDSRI

[2] = biological target: T2, G-protein coupled receptor 55 (Homo sapiens, UniProt Q9Y2T6); test: Agonist activity at human GPR55 expressed in Saccharomyces cerevisiae by beta-galactosidase reporter assay
T2 sequence (Q9Y2T6 whole entry): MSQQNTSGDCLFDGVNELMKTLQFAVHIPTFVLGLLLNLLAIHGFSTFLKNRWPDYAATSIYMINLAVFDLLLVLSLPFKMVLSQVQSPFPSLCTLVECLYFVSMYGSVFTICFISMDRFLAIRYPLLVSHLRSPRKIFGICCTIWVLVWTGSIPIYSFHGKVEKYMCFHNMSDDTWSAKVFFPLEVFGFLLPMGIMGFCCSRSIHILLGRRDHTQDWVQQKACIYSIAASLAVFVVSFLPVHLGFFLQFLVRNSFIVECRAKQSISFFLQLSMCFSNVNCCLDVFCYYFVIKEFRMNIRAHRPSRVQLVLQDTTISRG

[3] = biological target: T2, G-protein coupled receptor 55; test: Agonist activity at human GPR55 expressed in CHOK1 cells at 10 uM by pathHunter beta-arrestin assay relative to control; format: cell-based; conditions: CHO-K1
In short: (§1)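 PathHunter eXpress GPR55 CHO-K1 β-arrestin kit run per the kit protocol, compounds screened at 10 μM. Luminescence read and expressed as percentage of the signal from bovine liver LPI at 1 μM. Mean with range of two experiments, each done in duplicate.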

[4] = biological target: T2, G-protein coupled receptor 55; test: Agonist activity at human GPR55 expressed in CHOK1 cells at 10 uM by pathHunter beta-arrestin assay relative to LPI; format: cell-based; conditions: CHO-K1; in short: as §1
[5] = biological target: T3, Monoacylglycerol lipase ABHD6 (Homo sapiens) (UniProt Q9BV23); test: Inhibition of human ABHD6 expressed in […] cells using 2-AG as substrate assessed as glycerol liberation at 1 uM preincubated for 30 mins followed by 2-AG addition measured for 90 mins by fluorescent glycerol assay relative to control; format: cell-based; parameters: scale not given: the % may be the effect or the level left
T3 sequence (whole entry): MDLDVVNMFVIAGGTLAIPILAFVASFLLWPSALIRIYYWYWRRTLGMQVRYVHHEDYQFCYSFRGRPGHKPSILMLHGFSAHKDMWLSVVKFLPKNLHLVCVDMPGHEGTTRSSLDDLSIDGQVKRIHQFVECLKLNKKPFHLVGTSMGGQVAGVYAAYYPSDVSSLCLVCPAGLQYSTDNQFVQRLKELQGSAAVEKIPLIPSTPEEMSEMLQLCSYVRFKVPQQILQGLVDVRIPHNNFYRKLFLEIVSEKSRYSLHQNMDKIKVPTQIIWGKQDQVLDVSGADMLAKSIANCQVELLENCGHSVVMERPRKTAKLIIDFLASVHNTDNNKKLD
In short: (§2)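 Lysates of HEK293 cells transiently overexpressing hABHD6 or hABHD12, 0.3 μg protein/well. Pretreated 30 min with DMSO or compound, then 2-AG added (12.5 μM final). Glycerol release coupled enzymatically to H2O2-dependent resorufin formation; fluorescence (ex 530/em 590 nm) followed kinetically for 90 min.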

[6] = biological target: T4, Lysophosphatidylserine lipase ABHD12 (Homo sapiens) (UniProt Q8N2K0); test: Inhibition of human ABHD12 expressed in […] cells using 2-AG as substrate assessed as glycerol liberation at 1 uM preincubated for 30 mins followed by 2-AG addition measured for 90 mins by fluorescent glycerol assay relative to control; format: cell-based; parameters: scale not given: the % may be the effect or the level left; in short: as §2
T4 sequence (whole entry): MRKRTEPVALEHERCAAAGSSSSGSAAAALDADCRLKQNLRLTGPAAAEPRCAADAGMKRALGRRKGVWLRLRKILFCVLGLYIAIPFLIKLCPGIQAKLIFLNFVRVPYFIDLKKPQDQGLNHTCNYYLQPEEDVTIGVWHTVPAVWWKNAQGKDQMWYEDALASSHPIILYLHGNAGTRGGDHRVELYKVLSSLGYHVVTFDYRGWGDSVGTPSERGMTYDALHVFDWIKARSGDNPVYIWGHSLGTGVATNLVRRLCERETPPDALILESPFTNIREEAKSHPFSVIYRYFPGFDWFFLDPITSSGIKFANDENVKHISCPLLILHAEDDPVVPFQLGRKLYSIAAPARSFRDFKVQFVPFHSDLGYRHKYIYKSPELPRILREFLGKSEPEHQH

[7] = biological target: Cannabinoid receptor 2 (Homo sapiens) (UniProt P34972); test: Agonist activity at CBR2 (unknown origin) assessed as [35S]GTPgammaS binding at 10 uM by […] assay relative to control; format: functional
Sequence of Cannabinoid receptor 2 (Homo sapiens) (P34972 whole entry): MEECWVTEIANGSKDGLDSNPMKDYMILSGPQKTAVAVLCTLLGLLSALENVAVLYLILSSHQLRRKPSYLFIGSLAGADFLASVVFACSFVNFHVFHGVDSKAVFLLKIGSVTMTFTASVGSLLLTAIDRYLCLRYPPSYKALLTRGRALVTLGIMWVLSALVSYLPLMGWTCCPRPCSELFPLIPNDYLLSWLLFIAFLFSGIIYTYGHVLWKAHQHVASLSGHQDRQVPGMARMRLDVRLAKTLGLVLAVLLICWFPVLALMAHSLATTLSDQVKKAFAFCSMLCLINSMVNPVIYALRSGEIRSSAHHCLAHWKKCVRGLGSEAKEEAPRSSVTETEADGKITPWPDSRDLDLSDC

[8] = biological target: Cannabinoid receptor 1 (Homo sapiens) (UniProt P21554); test: Antagonist activity at human CBR1 assessed as [35S]GTPgammaS binding at 10 uM by radiometric assay relative to control; parameters: scale not given: the % may be the effect or the level left
Sequence of Cannabinoid receptor 1 (Homo sapiens) (P21554 whole entry): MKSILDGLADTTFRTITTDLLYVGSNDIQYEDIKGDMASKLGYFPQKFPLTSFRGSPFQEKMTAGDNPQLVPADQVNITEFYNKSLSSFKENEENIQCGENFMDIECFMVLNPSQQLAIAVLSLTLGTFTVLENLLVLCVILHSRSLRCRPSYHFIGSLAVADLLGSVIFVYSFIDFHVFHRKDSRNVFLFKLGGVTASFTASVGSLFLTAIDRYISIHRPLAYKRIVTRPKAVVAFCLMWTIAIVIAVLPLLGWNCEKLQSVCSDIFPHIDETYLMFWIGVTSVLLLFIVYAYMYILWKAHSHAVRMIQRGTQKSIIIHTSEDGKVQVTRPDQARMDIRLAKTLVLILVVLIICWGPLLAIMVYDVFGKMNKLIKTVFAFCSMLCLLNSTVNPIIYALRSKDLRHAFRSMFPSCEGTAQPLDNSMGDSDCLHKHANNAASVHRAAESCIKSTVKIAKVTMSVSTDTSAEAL

[9] = biological target: T5, Fatty-acid amide hydrolase 1 (Homo sapiens) (UniProt O00519); test: Inhibition of human FAAH expressed in African green monkey COS-7 cell membranes using [3H]-AEA as substrate assessed as residual activity at 10 uM preincubated for 10 mins followed by substrate addition measured after 10 mins by liquid scintillation counting analysis relative to control
T5 sequence (whole entry): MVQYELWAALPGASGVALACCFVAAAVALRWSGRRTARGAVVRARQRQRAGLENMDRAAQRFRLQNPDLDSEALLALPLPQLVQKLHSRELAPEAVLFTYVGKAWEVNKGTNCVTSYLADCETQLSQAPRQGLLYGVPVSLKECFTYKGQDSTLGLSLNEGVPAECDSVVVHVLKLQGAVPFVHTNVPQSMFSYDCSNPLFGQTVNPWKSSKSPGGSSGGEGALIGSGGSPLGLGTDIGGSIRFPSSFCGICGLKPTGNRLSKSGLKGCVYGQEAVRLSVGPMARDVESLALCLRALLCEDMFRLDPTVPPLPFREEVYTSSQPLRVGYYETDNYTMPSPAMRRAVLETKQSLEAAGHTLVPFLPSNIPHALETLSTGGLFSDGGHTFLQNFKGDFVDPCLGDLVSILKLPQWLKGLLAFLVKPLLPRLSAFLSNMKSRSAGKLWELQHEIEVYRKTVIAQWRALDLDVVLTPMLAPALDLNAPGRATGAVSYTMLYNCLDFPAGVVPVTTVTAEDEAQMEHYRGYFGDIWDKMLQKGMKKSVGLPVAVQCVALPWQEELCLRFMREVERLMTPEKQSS
In short: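 Membranes of COS-7 cells overexpressing hFAAH, 1 μg protein per incubation. Substrate 20 μM AEA including 10 nM [3H]AEA (60 Ci/mmol). Compounds tested at 10 μM.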

[10] = biological target: T2, G-protein coupled receptor 55; test: Agonist activity at human GPR55 expressed in HEK293 cells assessed as calcium signalling at 10 uM by fura 2-based digital epifluorescence microscopy; format: functional, cell-based
[11] = biological target: T6, Monoglyceride lipase (Homo sapiens) (UniProt Q99685); test: Inhibition of human MGL expressed in […] cells using 2AG as substrate assessed as residual activity at 10 uM preincubated for 10 mins followed by substrate addition measured after 10 mins by HPLC analysis; format: cell-based
T6 sequence (whole entry): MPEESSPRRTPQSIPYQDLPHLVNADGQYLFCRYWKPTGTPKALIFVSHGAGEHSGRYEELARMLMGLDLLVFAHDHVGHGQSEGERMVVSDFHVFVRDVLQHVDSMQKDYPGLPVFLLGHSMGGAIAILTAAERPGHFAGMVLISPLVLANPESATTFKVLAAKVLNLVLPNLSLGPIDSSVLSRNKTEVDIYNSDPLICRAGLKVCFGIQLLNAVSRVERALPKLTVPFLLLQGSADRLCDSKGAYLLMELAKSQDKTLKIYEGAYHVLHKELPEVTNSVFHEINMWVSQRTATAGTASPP
In short: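 Lysates of HEK cells overexpressing hMGL, 2.5 μg protein per incubation, substrate at 50 μM. Compounds tested at 10 μM.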

[12] = biological target: Cannabinoid receptor 2 (Homo sapiens) (UniProt P34972); test: Antagonist activity at human CBR2 assessed as [35S]GTPgammaS binding at 10 uM by […] assay relative to control; format: functional; parameters: scale not given: the % may be the effect or the level left
[13] = biological target: Cannabinoid receptor 1 (Homo sapiens) (UniProt P21554); test: Agonist activity at CBR1 (unknown origin) assessed as [35S]GTPgammaS binding at 10 uM by […] assay relative to control; format: functional

`CS(=O)(=O)c1ccc(-c2ccc(F)cc2)c(C(=O)N2CCN(c3ccc(N)cc3F)CC2)c1` gave an IC50 [1] of 10000 nM and an EC50 [2] of 158 nM.

`COC(C)c1ccc(N2CCN(C(=O)c3cc(S(C)(=O)=O)ccc3-c3ccc(F)cc3)CC2)c(F)c1` (stereo unspecified) gave an IC50 [1] of 20 nM and an EC50 [2] of 316 nM.

With `O=C(NC(=S)Nc1ccc(S(=O)(=O)NCc2ccc(I)cc2)cc1)c1ccc(-c2ccccc2)cc1` the Activity [3] was 157%, the Activity [4] was 107% and the Activity [5] was 103%. It also gave an Activity [6] of 100%, an Activity [7] of 95% and an Activity [8] of 98%. The Activity [9] was 93%, the Activity [10] was “inactive” and the Activity [11] was 98%. It also gave an Activity [12] of 95% and an Activity [13] of 100%.

For `O=C(NC(=S)Nc1ccc(S(=O)(=O)NCCc2c[nH]c3ccccc23)cc1)c1ccc(-c2ccccc2)cc1`, the Activity [3] was 132%, the Activity [4] was 90% and the Activity [5] was 99%. The Activity [6] was 101%, the Activity [7] was 96% and the Activity [8] was 94%. The Activity [9] was 85%, the Activity [10] was “inactive” and the Activity [11] was 102%. For the same compound, the Activity [12] was 106% and the Activity [13] was 103%.
